Only some compounds are listed: those with a hit (about 2.1% of all), similar ones and a draw of the others.
MC4R barr agon: activates human MC4R beta-arrestin recruitment | 360,000 tested, 0.98% active | P32245 | activation, % at 8.9 µM | U2OS MC4R beta-arrestin complementation, luminescence; percent of melanotan II response, DMSO zero | AID 540308;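 active means activation above a per-plate cutoff, the mean activation of sample wells on that plate plus 3 SD, cut at about 8% in these data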
Target sequence (P32245 whole entry, looked up): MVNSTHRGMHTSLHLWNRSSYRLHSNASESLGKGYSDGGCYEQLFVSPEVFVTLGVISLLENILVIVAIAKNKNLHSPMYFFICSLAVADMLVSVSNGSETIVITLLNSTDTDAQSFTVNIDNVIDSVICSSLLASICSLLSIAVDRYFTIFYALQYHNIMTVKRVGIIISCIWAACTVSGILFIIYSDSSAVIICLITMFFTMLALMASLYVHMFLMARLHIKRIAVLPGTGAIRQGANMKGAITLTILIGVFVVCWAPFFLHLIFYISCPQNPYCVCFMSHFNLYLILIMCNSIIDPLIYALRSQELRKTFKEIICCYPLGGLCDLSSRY
CFTR F508del cor: CFTR F508del correction in bronchial cells; CFBE cells, YFP halide quenching; stimulated with forskolin plus potentiator P3; % fluorescence drop versus neutral controls; activity (quench increase), % at 7.58 µM; 350,000 tested, 0.36% active; AID 720511;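 active means mean added fluorescence quench of at least 8% versus neutral control, with both replicates also reaching 8%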;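 further: cells transiently co-express mutant CFTR-F508del with the halide-sensitive YFP; corrector assay measuring rescue of mutant channel to the surface after 24 h compound exposure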
MC4R antag cAMP: blocks human MC4R cAMP signaling. MC4R-expressing cells, MTII-stimulated cAMP, LANCE TR-FRET. inhibition, % at 6.5 µM. 360,000 tested, 0.48% active;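 active means inhibition above its plate's cutoff, the mean of tested wells on that plate plus 3 SD, cut at about 29% in these data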;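 further: 0% = Melanotan II alone and 100% = Melanotan II plus saturating MCL0020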
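Material: U2OS-MC4R stable cell line | Reagent: Melanotan II challenge after compound preincubation | Doses: One concentration, 6.5 µM nominal | Incubation: 30-min compound preincubation, 1-h Melanotan II challenge, 1-h detection, room temperature | Signal: TR-FRET cAMP assay | Replicates: One well per compound, no replicates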
SMARCA2 activ: increases SMARCA2 function in MMTV reporter cells; 370,000 tested, 1% active; activation, % at 9.1 µM; MG213 cells, MMTV-luciferase reporter, dexamethasone, overnight; in the data active means activation above about 7.8%;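 further: 0% = vehicle wells and 100% = reference activator wells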
MC4R barr ag: human MC4R beta-arrestin agonism confirmation; 2,400 tested, 31% active; U2OS MC4R beta-arrestin recruitment, luminescence; scaled DMSO 0%, Melanotan II 100%; activation, % at 8.9 µM; shares compounds with MC4R barr agon; AID 602192;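 active means mean activation across replicates above the hit cutoff set in the earlier primary screen, cut at about 8% in these data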
MOR-DOR barr ag: OPRM1-OPRD1 heterodimer agonism counter-screen. U2OS PathHunter beta-arrestin, beta-gal luminescence; percent of deltorphin B response, DMSO zero. 2,400 tested, 5.8% active. activation, % at 9.2 µM. shares compounds with MC4R barr agon. AID 602194;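 active means mean activation across replicates exceeds the hit threshold derived in the earlier primary screen, cut at about 18% in these data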;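 further: 100% = deltorphin B at 0.9 µM final and 0% = DMSO alone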
An asterisk follows results filed as active; · = not tested or not shown.

SMILES	MC4R barr agon	CFTR F508del cor	MC4R antag cAMP	SMARCA2 activ	MC4R barr ag	MOR-DOR barr ag
CN(C)CC(=O)N1CC[C@@H]2[C@H]1c1cc(Br)ccc1N(C)[C@@H]2CO	·	3	·	·	·	·
Cc1ccc(C)c(OCCC(=O)OCC(=O)NCCNC(=O)COC(=O)CCOc2cc(C)ccc2C)c1	11*	-3	-4	-2	1	5
Cc1cccc(C)c1NC(=O)c1cn(-c2ccccc2)nc1-c1ccccc1	9.9*	·	20	-5	1	6
CCCn1nnc(NC(=O)c2ccc(-c3cc(Cl)ccc3Cl)o2)n1	9.6*	·	2	0	8	3
CCOC(=O)c1c(C)[nH]c(C)c1C(=O)CSc1nnc(-c2ccc(OC(F)F)cc2)o1	29*	·	2	-3	6	9
CCOc1cc(NC(=O)c2cccs2)c(OCC)cc1NC(=O)c1ccco1	12*	·	6	1	17*	6
Cc1cccc(CN2CCc3c([nH]c4ccccc34)C2)c1	1	-1	-6	-4	·	·
COc1cc(CN2CC3(CCN(C(=O)Nc4c(C)noc4C)CC3)c3c([nH]c4cc(OC)ccc34)[C@H]2CO)cc(OC)c1	·	-1	·	·	·	·
CCc1ccc(NC(=O)COc2ccc(/C=C(/C#N)c3nc4ccccc4[nH]3)cc2OC)cc1	69*	·	1	3	17*	23*
CCOC(=O)c1sc2nc(CSc3ccccc3Cl)[nH]c(=O)c2c1C	10*	-1	-6	4	3	2
O=C(COc1ccc2ccc(=O)oc2c1)Nc1ccc(N2CCCCC2)cc1	16*	-5	5	1	9.1*	9
CO[C@H]1CN(C)C(=O)c2cc(NC(=O)NC(C)C)ccc2OC[C@@H](C)N(CCC(F)(F)F)C[C@H]1C	·	-1	·	·	·	·
O=C(CCCCCn1c(=S)[nH]c2ccc(N3CCOCC3)cc2c1=O)NCc1ccccc1	12*	6	23	-2	7	3
COc1ccc(Nc2oc(-c3ccccc3)nc2C#N)cc1	3	-2	-4	0	·	·
C[C@H]1CN([C@@H](C)CO)C(=O)c2cccc(N(C)C)c2O[C@@H]1CN(C)S(=O)(=O)c1cn(C)cn1	·	-3	·	·	·	·
COC(=O)c1c(C)[nH]c(C(=O)OCc2ccc(F)cc2)c1C	12*	·	-2	5	1	7
CN1CCN(S(=O)(=O)c2cccc(C(=O)Nc3cc(Cl)ccc3N3CCOCC3)c2)CC1	-1	5	9	-1	·	·
Cc1ccc(Nc2nc(N)nc(CCl)n2)cc1	14*	-32	9	-12	17*	18*
C#CCNC(=O)C1=C[C@@H](C(C)(C)C)[C@H](CCCO)[C@@H](OCC)O1	·	-5	·	·	·	·
Oc1ccc(Nc2ncnc3scc(-c4ccccc4)c23)cc1	12*	·	4	-7	8	6
COCC(=O)Nc1ccc2c(c1)C(=O)N(C)C[C@H](OC)[C@@H](C)CN(C(=O)c1cccnc1)[C@H](C)CO2	·	-2	·	·	·	·
CN(Cc1ccccc1)C(=O)c1ccc(Nc2nc(C(N)Cc3ccc(C(F)(F)F)cc3)cs2)nc1 (configuration not stated)	40*	3	20	-6	22*	33*
C/C(=N/NC(=O)c1ccc(C(C)(C)C)cc1)c1cccnc1	0	0	8	-5	·	·
CO[C@H]1CN(C)C(=O)c2cc(NC(=O)c3cc(C)on3)ccc2OC[C@@H](C)N(C)C[C@H]1C	·	-1	·	·	·	·
COc1ccccc1NC(=O)N[C@H]1CC[C@H](CC(=O)N[C@H](C)c2ccccc2)O[C@@H]1CO	·	0	·	·	·	·
SMILES	MC4R barr agon	CFTR F508del cor	MC4R antag cAMP	SMARCA2 activ	MC4R barr ag	MOR-DOR barr ag
O=C(NCc1ccco1)c1cc(S(=O)(=O)N2CCCc3ccccc32)ccc1Cl	-1	·	-3	-3	·	·
Cc1cccc(C(=O)NCC(=O)N(C)Cc2nc3ccccc3c(=O)[nH]2)c1	-1	0	1	-2	·	·
O=C(C1CCCCC1)N1C[C@@H](n2cc(-c3ccc(F)cc3)nn2)[C@H](O)C[C@@H]1c1ccc(Cl)cc1	12*	2	9	-3	-2	10
CCC(=O)N(C)C[C@@H]1Oc2cc(C#CC3(O)CCCC3)ccc2S(=O)(=O)N([C@@H](C)CO)C[C@H]1C	·	0	·	·	·	·
CCOC(=O)Nc1sc(C)c(C)c1C(=O)OCC	10*	·	-6	0	1	3
CCOc1ccc(NC(=NCc2ccc3c(c2)OCO3)SC2CC(=O)N(c3ccccc3)C2=O)cc1 (configuration not stated)	18*	·	1	1	7	7
COc1cc(-c2cc(NC=O)c3ncc(-c4ccccc4)n3c2)cc(OC)c1OC	13*	-2	-25	-1	25*	2
O=C(NCc1ccccc1)N1CCN(c2ccc(F)cc2)CC1	-1	·	13	-4	·	·
CS(=O)(=O)Nc1ccc2c(c1)[C@H]1C[C@@H](CC(=O)NCc3ccncc3)O[C@@H](CO)[C@H]1O2	·	-6	·	·	·	·
COc1ccc(C(=O)Nc2ccccc2C(=O)Nc2cccnc2)cc1	0	3	-3	0	·	·
COc1ccc(CN(C)C[C@@H]2OCCCC[C@@H](C)Oc3ccc(NC(=O)Cc4ccccc4)cc3C(=O)N([C@@H](C)CO)C[C@H]2C)cc1	·	1	·	·	·	·
CN1CCN(C(=O)C[C@@H]2CC[C@H]3[C@@H](COC[C@H](O)CN3C(=O)Nc3cc(Cl)cc(Cl)c3)O2)CC1	·	3	·	·	·	·
O=C(NCc1ccco1)c1cc(S(=O)(=O)N2CCCC2)ccc1Cl	1	2	-1	-1	·	·
Nc1c(N=Nc2cccc(Cl)c2)c(=O)[nH]n1-c1ccccc1	13*	·	7	2	6	4
O=C(Cn1c(=O)n(CC2CCCO2)c(=O)c2ccccc21)c1ccc(Cl)c(Cl)c1 (configuration not stated)	11*	·	6	1	-1	3
COc1ccc(NC(=O)Nc2ccc3c(c2)C(=O)N([C@H](C)CO)C[C@H](C)[C@H](CN(C)S(=O)(=O)c2cccs2)O3)cc1	·	-1	·	·	·	·
O=[N+]([O-])c1cc(/C=N/O)ccc1SCc1ccccc1Cl	18*	·	-13	-1	6	6
Cc1ccc(-c2cc(C(=O)Nc3cnn(C45CC6CC(CC(C6)C4)C5)c3)no2)cc1	6	-1	-22	·	·	·
C#CCNC(=O)C1=C[C@H](c2cn(C(C)=O)c3ccccc23)C[C@H](OCc2ccc(CO)cc2)O1	0	-1	16	-1	·	·
Cc1ccc(C(=O)Cn2c(C(=O)/C=C/c3ccccc3)nc3ccccc32)cc1	20*	·	7	1	21*	4
COc1cc(/C=C/C(=O)OCC(=O)Nc2ccccc2Cl)cc(OC)c1OC	15*	·	1	-3	4	10
COc1ccc(N=CC2=C(O)c3ccccc3C2=O)c(OC)c1	12*	·	-7	3	0	6
O=C(CSc1nc2ccccc2s1)N1c2ccccc2Sc2ccc(Cl)cc21	3	·	-4	-2	·	·

Screens as filed in PubChem.
